Here are results for 13 compounds from PubChem BioAssay.

Assay [1] is described as follows: inhibitors of TNFa-induced NFkB p65 translocation, primary screen, imaging, HUVEC, MLSMR starter and 10KST1 sets (AID 438).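 For inhibition: signal is the nuclear over cytoplasmic p65 intensity ratio per well.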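 Note: compound added about 3h40 before a 20 min TNFalpha stimulation.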 To be noted: HUVEC TNFa-induced p65 nuclear translocation; cell count: measured here: nuclei count (cytotoxicity indicator), at 2.08 µM; inhibition: at 2 µM, stronger effect = higher value, 0% TNFa-plus-vehicle, 100% no-TNFa wells.
Assay [2] is described as follows: endothelial E-selectin expression blockers – imaging, HUVEC, immunofluorescence, MLSMR starter and 10KST1 sets, primary screen (AID 487;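 active = visually confirmed hit in the image check and inhibition above 20%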;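 for inhibition: signal is fraction of cell area covered by stained E-selectin grains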;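 for nuclei count: 100% = median nuclei count of all wells on the same plate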). To be noted: HUVEC TNFalpha-induced E-selectin immunofluorescence imaging, at 2 µM; inhibition: stronger effect = higher value; nuclei count: measured here: cell number, toxicity.
Assay [3] is described as follows: Primary imaging screen for DUSP6 inhibitors that restore phospho-Erk in transfected HeLa cells, chemical complementation (AID 609;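 active = compounds giving at least 50% inhibition in the cell-based MKP-3 phosphatase rescue imaging test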;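 for inhibition: phospho-Erk level distribution per well compared with pooled transfected vehicle control wells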). To be noted: HeLa MKP-3 transfected, phospho-Erk imaging KS statistic, at 10 µM, cells stimulated with TPA for 15 min.
For assay [4], the target named is Dual specificity protein phosphatase 6 (Homo sapiens) (UniProt Q16828). The assay is described as above. Conditions: HeLa MKP-3 transfected, phospho-Erk imaging KS statistic; at 10 µM; stronger effect = higher value; cells stimulated with TPA for 15 min.
The target in assay [5] is Voltage-gated potassium channel subunit beta-2 (Rattus norvegicus) (UniProt P62483). As to the kind of experiment: inhibitors of rat Kvbeta2 reductase activity – biochemical, NADPH fluorescence, primary screen (AID 622;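 active = fluorescence slope higher than the sample average by over 3 SD, cut at about -0.22 in these data, passing the limit was not always enough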;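 note: slope of raw intensity against log time taken from 70 to 1610 s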). Conditions: recombinant KvBeta, 4-cyanobenzaldehyde reduction, at 10 µM, stronger effect = higher value.
The target is the same in assay [6]. As to the kind of experiment: enhancers of rat Kvbeta2 NADPH turnover – biochemical, NADPH fluorescence, primary screen (AID 623;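 active = NADPH fluorescence slope more negative than the mean of all samples by about 3 SD, 99.7% confidence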;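 note: fluorescence intensity change per second fitted from 20 to 320 s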). To be noted: Recombinant KvBeta, NADPH fluorescence decrease slope, 10 min; at 10 µM; stronger effect = lower value.
The target of assay [7] is Alpha-2C adrenergic receptor (Homo sapiens) (UniProt P18825). In words: compounds altering alpha2C-coupled GIRK flux – cell-based, HEK293 alpha2C/GIRK1/2, thallium flux, primary screen (AID 624;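 active = fluorescence slope after compound addition differing from the mean of all screened samples at 99.7% confidence, in either direction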;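 note: slope of fluorescence ratio to pre-addition baseline per second over 15 to 24 s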). Conditions: thallium flux BTC fluorescence, at 10 µM, actives lie on both sides.
The nature of assay [8]: inhibitors of larval lipid processing in zebrafish, primary screen, whole organism, PED6 fluorescence, gall bladder and intestine (AID 686;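 active = a full or partial loss of lipid-probe fluorescence in the fish gall bladder, intestine or both, judged by eye; inactive = no fluorescence loss, or compound toxic to the fish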;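 note: larvae 5 to 7 days old with five fish per well; signal comes from phospholipase A2 cleavage of quenched PED6 carried via bile; overnight exposure to compound and PED6 before scoring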). To be noted: Zebrafish larvae PED6 lipid processing, fluorescence scoring; screened at 20 µM (by protocol). Summed up:
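Doses: 20 µM single dose. Test system: live zebrafish larvae aged 5-7 days, whole organism. Quantity: five larvae per well. Measured by: By-eye fluorescence microscopy. Reagent: ingested quenched lipid PED6 at 100 nM. Read-out: visual per-well fluorescence inhibition score. Times: overnight exposure of larvae to compound plus PED6.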

A short description of assay [9]: loss of swimming-algae plug formation – whole organism, Chlamydomonas reinhardtii, WT vs cilia-less mutant, absorbance, 96-well, primary screen (AID 463189;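 active = inhibition at or above 50% relative to wild type and mutant plate controls; inactive = inhibition below 50%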;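 note: 0% = wild type cc124 cells in DMSO and 100% = ciliumless bld1 mutant cells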). To be noted: Chlamydomonas reinhardtii gravitaxis, OD600 absorbance, 2 days; at 10 µM; stronger effect = higher value.
Where [10] appears, read: measured here: cell density z-score.
[11] abbreviates: measured here: nuclear c-Myc green intensity z-score.
The mark [12] stands for this setting: measured here: nuclear pErk red intensity z-score, stronger effect = higher value.

Calls of active or inactive are those of the source.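 Rule for the calls, unless noted: active = inhibition above 20% together with a positive visual image hit; inconclusive = visual image hit but inhibition not above 20%; inactive = no visual image hit.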

Chain of Voltage-gated potassium channel subunit beta-2 (Rattus norvegicus) (P62483 whole entry, looked up): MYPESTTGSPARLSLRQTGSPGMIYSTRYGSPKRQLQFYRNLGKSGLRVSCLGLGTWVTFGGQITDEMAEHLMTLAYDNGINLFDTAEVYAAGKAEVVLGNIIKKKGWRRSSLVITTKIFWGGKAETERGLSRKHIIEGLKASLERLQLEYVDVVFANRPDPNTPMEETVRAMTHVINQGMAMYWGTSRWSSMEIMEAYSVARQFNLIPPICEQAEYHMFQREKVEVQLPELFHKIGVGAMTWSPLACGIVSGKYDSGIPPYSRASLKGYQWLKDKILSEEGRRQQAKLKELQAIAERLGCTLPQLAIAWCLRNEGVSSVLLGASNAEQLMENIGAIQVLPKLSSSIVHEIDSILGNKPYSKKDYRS
Chain of Dual specificity protein phosphatase 6 (Homo sapiens) (Q16828 whole entry, looked up): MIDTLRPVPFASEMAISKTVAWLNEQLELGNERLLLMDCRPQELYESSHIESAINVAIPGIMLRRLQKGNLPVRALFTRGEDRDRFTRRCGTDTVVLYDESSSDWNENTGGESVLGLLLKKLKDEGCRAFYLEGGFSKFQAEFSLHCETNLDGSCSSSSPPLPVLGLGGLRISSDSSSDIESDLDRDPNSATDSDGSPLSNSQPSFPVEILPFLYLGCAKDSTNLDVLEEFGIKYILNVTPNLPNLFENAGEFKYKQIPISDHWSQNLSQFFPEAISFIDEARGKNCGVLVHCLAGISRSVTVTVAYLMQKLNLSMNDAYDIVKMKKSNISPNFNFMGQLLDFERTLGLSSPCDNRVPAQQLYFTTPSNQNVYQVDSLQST
Chain of Alpha-2C adrenergic receptor (Homo sapiens) (P18825 whole entry, looked up): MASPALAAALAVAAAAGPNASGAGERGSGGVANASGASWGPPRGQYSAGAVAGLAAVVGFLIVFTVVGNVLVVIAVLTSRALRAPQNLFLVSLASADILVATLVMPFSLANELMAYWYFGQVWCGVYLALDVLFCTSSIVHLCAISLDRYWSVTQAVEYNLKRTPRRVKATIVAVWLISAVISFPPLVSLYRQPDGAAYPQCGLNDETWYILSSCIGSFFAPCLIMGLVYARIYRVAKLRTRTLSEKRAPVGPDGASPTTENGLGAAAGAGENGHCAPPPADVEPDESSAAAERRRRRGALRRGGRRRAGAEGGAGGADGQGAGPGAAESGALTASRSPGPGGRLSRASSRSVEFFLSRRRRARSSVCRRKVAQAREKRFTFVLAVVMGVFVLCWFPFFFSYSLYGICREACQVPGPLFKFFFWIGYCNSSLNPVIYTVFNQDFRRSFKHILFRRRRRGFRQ

Take `Cc1ccc2[nH]c3c(c2c1)CN(C(=O)CN1CCCc2ccccc21)CC3`: the cell count in assay [1] worked out at 557. Further, the inhibition in assay [1] is -8.1% (inactive); in [2], -104% (inactive); in assay [4], 2.92% (inactive); in assay [9] it was 15.5% (inactive). The nuclei count in assay [2] amounted to 142%. The values for the z-score in [3] (setting [10]), in [3] (setting [11]) and in [3] (setting [12]) were -0.606, -1.61 and -0.633, respectively. Moreover, the fluorescence slope in [5] is -0.439 (inactive). Besides, in [6], the NADPH fluorescence slope is -7.1e-05 (inactive). Besides, the slope in assay [7] was 0.00496 (inactive). Also, in assay [8], the outcome was “active; weak signal in gallbladder and intestine”.
For the compound `COC(=O)C1=C(N)Oc2cc(C)oc(=O)c2C1c1ccncc1` (centres undefined), in assay [1], the cell count was found to be 346. Besides, the inhibition in assay [1] is -2.7% (inactive); in [2] it was 29.3% (inactive); in [4] it was -2.59% (inactive); in [9] it was 28.1% (inactive). In addition, the nuclei count in assay [2] turned out to be 149%. The values for the z-score in assay [3] (setting [10]), in assay [3] (setting [11]) and in assay [3] (setting [12]) were -0.595, -0.189 and 1.46, respectively. Besides, in assay [5], the fluorescence slope is -0.404 (inactive). The NADPH fluorescence slope in assay [6] is -0.000149 (inactive). Moreover, in assay [7], the slope is 0.00558 (inactive). Further, the outcome in assay [8] was “active; weak signal in gallbladder and intestine”.
Turning to `O=C(O)C1CSCN1S(=O)(=O)c1cccc2nsnc12` (centres undefined), in assay [1], the cell count amounted to 539. Further, the inhibition in assay [1] was -8.4% (inactive); in assay [2], -34% (inactive); in assay [4] it was -11.5% (inactive); in assay [9], -1.08% (inactive). The compound further gave a nuclei count in assay [2] of 120%. Further, the z-score is -0.369 in assay [3] (setting [10]), 1.2 in assay [3] (setting [11]) and -0.893 in assay [3] (setting [12]). For the same compound, the fluorescence slope in [5] was -0.496 (inactive). In [6], the NADPH fluorescence slope is -5.5e-05 (inactive). Also, the slope in assay [7] was 0.00516 (inactive). For the same compound, the outcome in assay [8] was inactive.
`CN1c2ccccc2N(C)C1c1c(O)ccc2ccccc12`: in [1], the cell count came out at 340. The inhibition in [1] was -22% (inactive); in assay [2] it was -387% (inactive); in assay [4], -2.07% (inactive); in [9] it was 1.66% (inactive). Moreover, the nuclei count in [2] was determined as 180%. The z-score in [3] (setting [10]) is 0.38; in assay [3] (setting [11]), -1.52; in assay [3] (setting [12]), 0.412. Besides, the fluorescence slope in assay [5] was -0.407 (inactive). Also, the NADPH fluorescence slope in assay [6] was -4.1e-05 (inactive). Further, the slope in assay [7] is 0.00586 (inactive). For the same compound, in assay [8], the result was inactive.
`O=C(Nc1nc(NC(=O)c2ccco2)n(-c2ccccc2)n1)c1ccccc1`: the cell count in assay [1] was 339. Moreover, the inhibition in assay [1] is -8.5% (inactive); in assay [2] it was -1.3% (inactive); in [4], -7.01% (inactive); in assay [9] it was 1.31% (inactive). In [2], this compound came in with a nuclei count of 157%. Besides, the z-score in assay [3] (setting [10]) is 0.978; in assay [3] (setting [11]) it was -0.403; in [3] (setting [12]), -0.743. In addition, in [5], the fluorescence slope was -0.452 (inactive). The NADPH fluorescence slope in [6] is -0.000125 (inactive). The slope in assay [7] is 0.00175 (inactive). Besides, the outcome in assay [8] was “inactive; toxic”.
For `CCC(C)Nc1nc(-c2cccc(OC)c2O)nc2ccccc12` (centres undefined), in assay [1], the cell count was determined as 570. Also, the inhibition is 3.5% (inactive) in assay [1], -68.3% (inactive) in assay [2], 1.6e-07% (inactive) in assay [4] and 65.6% (active) in [9]. The same compound yielded a nuclei count in assay [2] of 152%. Further, the z-score in assay [3] (setting [10]) is -0.862; in assay [3] (setting [11]), -0.242; in assay [3] (setting [12]), 1.22. For the same compound, the fluorescence slope in [5] was -0.394 (inactive). Also, the NADPH fluorescence slope in assay [6] is -5e-05 (inactive). In addition, the slope in [7] was 0.00426 (inactive). In assay [8], the outcome was inactive.
`Cn1c(OCc2ccc3c(c2)OCO3)nc2c1c(=O)n(Cc1cccc(Cl)c1)c(=O)n2C`: the cell count in assay [1] was determined as 646. Also, the inhibition in assay [1] is 5.7% (inactive); in assay [2], -35.9% (inactive); in assay [4], 9.61% (inactive); in [9], 4.63% (inactive). In [2], this compound had a nuclei count of 149%. For the same compound, the z-score is -0.768 in assay [3] (setting [10]), 0.366 in [3] (setting [11]) and 0.018 in assay [3] (setting [12]). In addition, the fluorescence slope in assay [5] is -0.484 (inactive). Moreover, the NADPH fluorescence slope in [6] was -0.000102 (inactive). The slope in assay [7] was 0.00957 (inactive). For the same compound, in [8], the compound was classed as inactive.
Consider `COc1ccc(/C(O)=C2/C(=O)C(=O)N(CCCN(C)C)C2c2ccccc2)cc1OC` (centres undefined), for which the cell count in assay [1] stood at 346. Further, the inhibition in [1] was -14.7% (inactive); in [2] it was -317% (inactive); in assay [4] it was 9.39% (inactive); in [9], -0.889% (inactive). This compound yielded a nuclei count in [2] of 131%. Besides, the z-score in [3] (setting [10]) is -0.204; in [3] (setting [11]), -0.251; in assay [3] (setting [12]), 0.0495. Moreover, the fluorescence slope in [5] was -0.386 (inactive). In assay [6], the NADPH fluorescence slope is -3.5e-05 (inactive). In addition, the slope in assay [7] was 0.00558 (inactive). In addition, the outcome in assay [8] was inactive.
Take `CCOC(=O)c1c(CN2CCN(C)CC2)n(C)c2cc(Br)c(OC)cc12`: the cell count in [1] was 320. For the same compound, the inhibition in assay [1] was -0.7% (inactive); in [2], -50.3% (inactive); in assay [4], -12.3% (inactive); in assay [9] it was 53.1% (active). Besides, the nuclei count in assay [2] amounted to 138%. The z-score in assay [3] (setting [10]) is -0.018; in assay [3] (setting [11]), 0.891; in [3] (setting [12]), 1.91. Moreover, the fluorescence slope in assay [5] was -0.462 (inactive). Besides, the NADPH fluorescence slope in [6] is -0.000148 (inactive). Besides, the slope in assay [7] is 0.00634 (inactive). The result in [8] was inactive.
In the case of `Cn1c2ccccc2c2nn(-c3ccccc3)c(=O)cc21`, the cell count in assay [1] turned out to be 304. The inhibition is -5% (inactive) in assay [1], -28.5% (inactive) in assay [2], -8.59% (inactive) in [4] and -13.4% (inactive) in [9]. Besides, the nuclei count in assay [2] is 94.5%. Besides, the z-score in assay [3] (setting [10]) was -1.04; in assay [3] (setting [11]), 0.853; in assay [3] (setting [12]) it was -0.375. In addition, in [5], the fluorescence slope was -0.441 (inactive). Moreover, in assay [6], the NADPH fluorescence slope is -0.000115 (inactive). Moreover, in assay [7], the slope was 0.00467 (inactive). In addition, the outcome in assay [8] was inactive.
Regarding `c1coc(-c2nnc3sc(-c4cccs4)nn23)c1`, the cell count in assay [1] is 471. Also, the inhibition in assay [1] is 2.8% (inactive); in assay [2] it was -41.9% (inactive); in [4] it was -13.3% (inactive); in assay [9], 3.53% (inactive). Moreover, the nuclei count in assay [2] was found to be 132%. Also, the values for the z-score in [3] (setting [10]), in [3] (setting [11]) and in assay [3] (setting [12]) were -1.75, 0.838 and 2.17, respectively. For the same compound, the fluorescence slope in [5] is -0.459 (inactive). Besides, the NADPH fluorescence slope in assay [6] was 9.9e-06 (inactive). In assay [7], the slope is 0.00352 (inactive). Further, the outcome in assay [8] is “active; weak signal in gallbladder and intestine”.
Turning to `CCOc1ccc(-n2c3nc4ccccc4nc3c3c(=O)n(Cc4ccco4)cnc32)cc1`, in [1], the cell count was 381. In addition, the inhibition in assay [1] was -13% (inactive); in [2], -105% (inactive); in [4] it was -7.01% (inactive); in [9], -0.886% (inactive). This compound showed a nuclei count in assay [2] of 171%. Also, the z-score in assay [3] (setting [10]) was 0.174; in assay [3] (setting [11]), 0.579; in assay [3] (setting [12]) it was -1.27. Further, the fluorescence slope in [5] was -0.417 (inactive). Also, the NADPH fluorescence slope in [6] was -0.000107 (inactive). Also, the slope in assay [7] was 0.00519 (inactive). Moreover, the call in assay [8] was inactive.
Turning to `CC1(C)Cc2nc(NCCCO)c(C#N)cc2CO1`, in [1], the cell count came to 503. Also, the inhibition in [1] was -6% (inactive); in [2] it was 29.1% (inactive); in assay [4], -11.9% (inactive); in assay [9], 5% (inactive). In addition, the nuclei count in assay [2] stood at 94.8%. For the same compound, the z-score in assay [3] (setting [10]) is -0.759; in [3] (setting [11]), 0.0263; in assay [3] (setting [12]), -0.295. In assay [5], the fluorescence slope was -0.421 (inactive). For the same compound, the NADPH fluorescence slope in assay [6] is -0.000243 (inactive). Moreover, the slope in assay [7] is 0.00519 (inactive). The call in assay [8] was inactive.
